# Screening data (PubChem BioAssay)
# PKD1 inh: inhibitors of human PKD1 kinase, biochemical, fluorescence polarization | Serine/threonine-protein kinase D1 (Homo sapiens), Q15139 | PKD1 kinase fluorescence polarization assay | inhibition, % (test concentration not listed) | actives 0.056% (n = 200,000); in the data active = inhibition above about 50%
# Target sequence (Q15139 whole entry, looked up): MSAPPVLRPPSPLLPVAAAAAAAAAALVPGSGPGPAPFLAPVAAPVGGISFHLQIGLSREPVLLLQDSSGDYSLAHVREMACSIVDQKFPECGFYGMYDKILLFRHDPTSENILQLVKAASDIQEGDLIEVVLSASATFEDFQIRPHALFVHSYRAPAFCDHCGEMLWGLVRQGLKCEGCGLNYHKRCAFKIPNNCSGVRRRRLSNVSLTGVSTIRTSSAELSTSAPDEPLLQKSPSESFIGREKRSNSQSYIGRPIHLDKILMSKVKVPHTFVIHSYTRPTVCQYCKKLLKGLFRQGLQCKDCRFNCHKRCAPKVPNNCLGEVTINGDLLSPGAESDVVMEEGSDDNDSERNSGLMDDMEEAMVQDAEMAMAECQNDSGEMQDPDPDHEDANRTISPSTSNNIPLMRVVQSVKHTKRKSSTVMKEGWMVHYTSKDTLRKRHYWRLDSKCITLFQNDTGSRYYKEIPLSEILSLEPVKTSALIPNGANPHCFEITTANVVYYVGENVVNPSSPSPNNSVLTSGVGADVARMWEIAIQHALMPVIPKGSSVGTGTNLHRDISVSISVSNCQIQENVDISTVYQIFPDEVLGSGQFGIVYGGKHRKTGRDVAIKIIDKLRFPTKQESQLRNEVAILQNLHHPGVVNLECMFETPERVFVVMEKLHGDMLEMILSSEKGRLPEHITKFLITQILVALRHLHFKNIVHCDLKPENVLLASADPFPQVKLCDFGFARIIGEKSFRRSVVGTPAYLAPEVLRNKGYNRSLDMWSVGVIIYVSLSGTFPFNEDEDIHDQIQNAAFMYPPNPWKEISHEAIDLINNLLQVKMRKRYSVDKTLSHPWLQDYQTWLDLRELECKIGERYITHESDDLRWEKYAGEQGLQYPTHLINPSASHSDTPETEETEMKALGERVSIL
# Arbovirus inh: antivirals against arbovirus infection, primary screen, cell-based, full library, 10K replicate subset; arbovirus infection cell-based antiviral screen; inhibition, % at 10 µM; actives 0.37% (n = 200,000); AID 1251, 2008; in the data active = inhibition above about 30%
# Mdm2 ligase inh: MDM2-luciferase reporter signal enhancers, primary screen, MDM2 E3 ligase inhibitor project, cell-based, luminescence, 1536-well; E3 ubiquitin-protein ligase Mdm2 (Homo sapiens), Q00987; cell-based MDM2 ubiquitination luciferase reporter, 2 h; 0 = plate control, 100 = twice control, blank-subtracted; signal enhancement, % at 5 µM; actives 0.11% (n = 210,000);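 active = signal enhancement of 30% or more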;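 note: luminescence tracks abundance of the self-degrading MDM2-luciferase fusion protein; higher signal means inhibition of MDM2 E3 ligase activity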
#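 Assay system: mammalian cells stably expressing self-ubiquitinating, self-degrading MDM2 E3–luciferase fusion. Quantity: 2000 cells in each well. Medium: DMEM culture medium. Compound dosing: single-point 5 µM. Timing: cell settling 4 h, compound treatment 2 h, both 37 °C. Technique: luciferase luminescence. Read-out basis: percent signal gain over controls, blank-subtracted. Benchmarks: plate controls and plate blanks.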
# m-calpain inh: inhibitors of pig calpain II, primary screen, biochemical, fluorogenic peptide substrate, 1536-well. purified calpain II, 30 min. inhibition, % at 16 µM. actives 0.37% (n = 220,000);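 active = inhibition above about 50%, limit read from the data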
# KCC2 mod: KCC2 cotransporter modulators, thallium flux, primary screen, cell-based, HEK293 KCC2, FluoZin-2 fluorescence, MLSMR | KCC2 cells, thallium flux FluoZin-2 fluorescence | B-score of Tl+ flux slope (higher = more flux/activation; lower = inhibition) at 10 µM | actives 2.2% (n = 190,000) | AID 1456, 2008;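 active = thallium flux slope and its plate-corrected score both differing from the plate sample mean at a set confidence after two filtering rounds, in either direction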;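 note: slope of fluorescence scaled to starting intensity during 10 to 20 s after thallium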
# ROMK primary: ROMK potassium channel modulators, primary screen, cell-based, thallium flux, MLSMR library; ATP-sensitive inward rectifier potassium channel 1 (Homo sapiens), P48048; Tet-inducible ROMK, thallium flux fluorescence; actives lie on both sides; B-score at 10 µM; actives 2% (n = 130,000); AID 1918, 2009;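 active = signal ratio slope over the read window, or its plate-corrected B-score, at least 3 SD from the plate mean, either direction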;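 note: B-score of the F/F0 ratio slope over 7 to 12 s after thallium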
# KCC2 secondary: KCC2 modulators in sodium-free buffer, confirmation, cell-based, HEK293 KCC2, thallium flux, secondary assay. actives 15% (n = 3,700). FluoZin2 fluorescence; hits give high values. AID 1713, 2009. normalised thallium flux (F/F0 slope) at 10 µM. shares compounds with KCC2 mod;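 active = thallium flux slope above the same plate's solvent-only control mean plus 3 SD; inconclusive = the two replicate wells disagree; inactive = no significant difference from solvent-only control wells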
# KCC2 bumet counter: thallium flux persisting under bumetanide in KCC2 cells, confirmation, counter-screen for KCC2 modulator project, cell-based, HEK293 KCC2, FluoZin2, secondary assay 3; shares compounds with KCC2 mod; HEK293-KCC2 + bumetanide/ouabain; hits give high values; normalized thallium flux at 10 µM; actives 49% (n = 3,700); AID 1714, 2009;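 active = thallium entry rate above the same plate's blocked-transporter control wells by more than 3 SD; inconclusive = the two repeat wells disagree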;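 note: raw slope of fluorescence over initial fluorescence between 10 and 20 s after thallium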
# KCC2 sec2: KCC2 modulators without ouabain present, confirmation, cell-based, HEK293 KCC2, thallium flux, FluoZin2, secondary assay 2 | shares compounds with KCC2 mod | thallium flux FluoZin2 fluorescence; actives lie on both sides; F/F0 rise rate, 10–20 s post-thallium | normalized thallium flux at 10 µM | actives 23% (n = 3,700) | AID 1715, 2009;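 active = thallium flux slope more than 3 SD above or below the plate's solvent-only control mean, mostly below; inconclusive = the two repeat wells disagreed; inactive = no significant shift from solvent-only controls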;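 note: raw slope with 0.1% DMSO as baseline and bumetanide as block control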
# HEK counter1: thallium flux modulation in parental HEK cells, confirmation, counter-screen for KCC2 modulator project, cell-based, counterscreen 1. thallium flux rate (normalised fluorescence) at 10 µM. AID 1716, 2009. shares compounds with KCC2 mod. HEK293 parental cells, thallium flux FluoZin2, ouabain; baseline-ratio fluorescence slope, 10–20 s after thallium. actives 46% (n = 3,700);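 active = thallium flux rate significantly above the same plate's solvent-only control wells, beyond their mean plus 3 SD; inconclusive = the two replicate wells gave conflicting results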
# KCC2 retest ouab: KCC2 inhibitors and activators, ouabain retest, confirmation, HEK-KCC2 cells; shares compounds with KCC2 mod; HEK293-KCC2, thallium flux FluoZin2 fluorescence; bidirectional: low = inhibitor, high = activator; raw Tl+ flux slope (below DMSO = inhibition, above = activation) at 10 µM; actives 48% (n = 3,700); AID 1717, 2009;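 active = thallium flux slope beyond 3 SD from same-plate DMSO control mean in most replicates, usually higher, sometimes lower; inconclusive = repeat tests gave conflicting results; inactive = no significant difference from controls in most replicates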;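 note: slope of initial-normalized fluorescence between seconds 10 and 20 after thallium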
# HEK counter2: native HEK Tl+ uptake effects, second counter-screen – HEK cells, counterscreen 2, counter-screen for KCC2 modulator project, confirmation; shares compounds with KCC2 mod; thallium flux slope at 10 µM; actives 33% (n = 3,700); HEK293 parental, thallium flux FluoZin-2 fluorescence slope;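 active = thallium flux slope above the same plate's solvent-control mean plus 3 SD in both duplicate wells; inconclusive = duplicate wells that disagreed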;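 note: run without ouabain in cells lacking the KCC2 cotransporter; slope of fluorescence scaled to its starting value between 10 and 20 s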
# * = called active by the depositor; ? = inconclusive; / = no result given. Hits are enriched below; roughly 3.7% of the tested compounds scored in any of these assays.
SMILES,PKD1 inh,Arbovirus inh,Mdm2 ligase inh,m-calpain inh,KCC2 mod,ROMK primary,KCC2 secondary,KCC2 bumet counter,KCC2 sec2,HEK counter1,KCC2 retest ouab,HEK counter2
CCn1c(-c2csc3ccccc23)n[nH]c1=S,4.1,-7.2,-3.4,-0.6,1.02,/,/,/,/,/,/,/
S=c1[nH]nc(-c2ccc(Cl)cc2)n1/N=C/C=C/c1ccco1,/,/,-9.7,-17.5,29.6*,-0.234,0.0161*,0.106*,0.0387,0.0358*,0.0377*,0.0153*
Cn1c(=O)c(-c2cc(=O)[nH][nH]2)c(O)c2ccccc21,17.8,-5.1,-50.0,-3.5,0.807,3.22,/,/,/,/,/,/
Cc1cccc(C)c1Nc1nnc(SCC(=O)Nc2ncc(C(F)(F)F)cc2Cl)s1,-7.7,4.8,15.2,6.2,-6.45*,-1.04,0.00568*,0.00693,0.0248*,?,0.0143*,0.00934
CCn1c(=O)c2cc(C(=O)N(C)c3cc(C)ccc3OC)sc2c2ccccc21,/,/,-0.9,-11.3,-2.97*,0.14,0.00851,?,0.0331,0.00556*,0.0187,?
CC(C)(C)NC(=O)C(=O)NNC(=O)C12CC3CC(CC(C3)C1)C2,7.8,-9.8,-18.9,-13.7,5.92*,0.0424,?,0.0452*,0.0364*,0.0286*,0.0384*,0.0232*
CCCCNS(=O)(=O)c1ccc2nc(SCC(=O)Nc3cccc(F)c3)[nH]c2c1,-8.0,-9.4,-9.1,25.7,-0.188,-1.31,/,/,/,/,/,/
COCCn1c(-c2ccccc2)nc2ccccc21,14.7,1.9,-8.8,22.1,0.0825,0.582,/,/,/,/,/,/
COc1ccccc1N(C(=O)c1snc(C(N)=O)c1N)C(C(=O)NCCC(C)C)c1ccco1 (stereo unspecified),-11.1,-10.6,17.9,-150.6,0.0336,-1.11,/,/,/,/,/,/
CN(C(=O)COC(=O)/C=C/c1ccc2ccccc2n1)C1CCS(=O)(=O)C1 (stereo unspecified),3.0,7.3,-7.0,-12.2,-2.32,-0.273,/,/,/,/,/,/
O=C(Nc1nnc(COc2ccccc2F)s1)Nc1ccccc1F,/,/,/,13.4,2.58*,/,0.0086,0.00541,0.0317,0.00775,0.0216,0.0103
